Molecules are shown by their SMILES. Converted amounts (≈) assume the structure as drawn. A value given as a limit tells only on which side of the number the result lay.

These results are taken from ChEMBL document CHEMBL2169833, “Solubility-driven optimization of phosphodiesterase-4 inhibitors leading to a clinical candidate” (J Med Chem, 2012).

Data set [1] can be described thus: AUC total in rat at 2.1 umol/kg, po. The note with it: plasma, 2.1 umol/kg. The class given is ADME, organism-based, Plasma. In a few lines: (§1)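 Rat PK after iv and po dosing, some compounds given as the potassium or sodium salt. Vehicle was PBS or 25/75 PEG200/PBS. Dose matched formulation strength: iv 1.05, 2.1 or 4.2 μmol/kg; po 2.1 or 4.2 μmol/kg. For some compounds iv and po used the same dose (2.1 or 4.2 μmol/kg).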

The nature of data set [2]: Clearance in rat at 1.05 umol/kg, iv. The format is ADME, organism-based. The settings on record: in vivo. In a few lines: as §1
The nature of data set [3]: Tmax in rat at 2.1 umol/kg, po. The format is ADME, organism-based. The note with it: in vivo. An outline of the steps:
as §1

Data set [4] in a line: Volume of distribution at steady state in rat at 1.05 umol/kg, iv. The note with it: in vivo, read-out: Vdss. The class given is ADME, organism-based. In a few lines: as §1
The nature of data set [5]: Cmax in rat at 2.1 umol/kg, po. The class given is ADME, organism-based. Also noted: dose 2.1 umol/kg, route oral. The settings on record: in vivo. An outline of the steps:
as §1

The nature of data set [6]: Half life in rat at 2.1 umol/kg, po. The format is ADME, organism-based. The note with it: in vivo. An outline of the steps: as §1
Data set [7] in a line: (§2) Oral bioavailability in rat at 2.1 umol/kg. The settings on record: in vivo, 2.1 umol/kg. The format is ADME, organism-based. In a few lines:
as §1

The target in data set [8] is 3',5'-cyclic-AMP phosphodiesterase 4B (Homo sapiens, UniProt Q07343). The data set is described as follows: Inhibition of human PDE4B-mediated [3H]CAMP hydrolysis after 30 to 60 mins by scintillation proximity assay. An outline of the steps:
(§3)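 Enzyme was diluted in 10 mM Tris-HCl pH 7.5 with 1 mM EDTA to give 10–30% substrate hydrolysis. Substrate was [3H]-cAMP (0.1 μCi) with 1 μM cAMP. Inhibitors were tested at 10 concentrations with 1% DMSO, 30−60 min at room temperature, stopped with PDE SPA beads and counted. IC50 came from curves. Mean of ≥2 experiments in duplicate, SEM where n ≥ 3.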
In general terms: SPA uses beads or plates that emit light when radiolabelled molecules are held near them.

Data set [9] can be described thus: Thermodynamic aqueous solubility of the compound at pH 6.8. The class given is physicochemical. The settings on record: buffer; for solubility thermodynamic: read-out: Therm_solubility.
Data set [10] concerns the target 3',5'-cyclic-AMP phosphodiesterase 4D (Homo sapiens, UniProt Q08499). Description: Inhibition of human PDE4D-mediated [3H]CAMP hydrolysis after 30 to 60 mins by scintillation proximity assay. An outline of the steps: as §3
In a further data set the target is Phosphodiesterase 4 (Homo sapiens, UniProt P27815+Q08499+Q07343+Q08493). Description: Inhibition of PDE4 in human PBMC assessed as inhibition of LPS-induced TNFalpha production incubated for 10 mins prior to LPS-challenge measured after 20 hrs by sandwich ELISA. In a few lines:
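Human PBMC were isolated from normal donors by Ficoll−Hypaque and grown at 1 × 10⁶ cells/mL in RPMI1640 with 10% FCS. Compound was preincubated 10 min, then LPS added (10 ng/mL, stock added). Cells were incubated 20 h at 37 °C in 5% CO₂. Supernatant TNF-α was measured by sandwich ELISA at OD405 (sensitivity ~10 pg/mL). IC50 came from inhibition curves.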
In general terms: ELISA stands for enzyme-linked immunosorbent assay.

The target of data set [11] is 3',5'-cyclic-AMP phosphodiesterase 4A (Homo sapiens, UniProt P27815). The data set is described as follows: Inhibition of human PDE4A-mediated [3H]CAMP hydrolysis after 30 to 60 mins by scintillation proximity assay. In a few lines:
as §3

Data set [12] is described as follows: AUC total in rat at 4.2 umol/kg, po. The note with it: plasma, 4.2 umol/kg. The class given is ADME, organism-based, Plasma. An outline of the steps:
as §1

Data set [13] can be described thus: Volume of distribution at steady state in rat at 4.2 umol/kg, iv. The class given is ADME, organism-based. The note with it: in vivo, read-out: Vdss. An outline of the steps: as §1
A short description of data set [14]: Clearance in rat at 4.2 umol/kg, iv. The class given is ADME, organism-based. The note with it: in vivo. In a few lines: as §1
Data set [15] is described as follows: Tmax in rat at 4.2 umol/kg, po. The class given is ADME, organism-based. The settings on record: in vivo. An outline of the steps: as §1
A short description of data set [16]: Cmax in rat at 4.2 umol/kg, po. Also noted: dose 4.2 umol/kg, route oral. The class given is ADME, organism-based. The note with it: in vivo. In a few lines:
as §1

A short description of data set [17]: Half life in rat at 4.2 umol/kg, po. The class given is ADME, organism-based. The note with it: in vivo. In a few lines: as §1
Data set [18] can be described thus: AUC total in ferret at 3.42 umol/kg, ig. The format is ADME, organism-based, Mustela putorius furo. The note with it: plasma, po. An outline of the steps:
(§4)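 Ferret PK after intragastric dosing as a solution in PEG200/saline (50/50, v/v) at 3.42 μmol/kg, with one compound at 2.98 μmol/kg. Plasma levels were measured. Detection limits were 0.5 μM for roflumilast and <0.02 μM for its N-oxide metabolite.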

Data set [19] has as its system Rattus norvegicus. The data set is described as follows: Antiinflammatory activity in po dosed ovalbumin-sensitized Brown Norway rat assessed as inhibition of ovalbumin-induced eosinophil influx into BALF administered 2 hrs prior to ovalbumin-challenge measured after 24 hrs. The format is functional. An outline of the steps: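 Brown Norway rats were actively sensitized and dosed orally at 0.3, 1 or 3 mg/kg, or with vehicle PEG200:saline 1:1, 2 h before inhaled ovalbumin challenge. Saline-challenged rats served as controls. Eosinophils were counted in BAL fluid 24 h after challenge. Mean ± SEM, 5−10 animals per group. ED50 was estimated.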

The nature of data set [20]: Cmax in ferret at 3.42 umol/kg, ig. The settings on record: in vivo, po. Also noted: dose 3.42 umol/kg, route intragastric. The format is ADME, organism-based, Mustela putorius furo. In a few lines:
as §4

Data set [21] in a line: Tmax in ferret at 3.42 umol/kg, ig. The note with it: in vivo, po. The class given is ADME, organism-based, Mustela putorius furo. An outline of the steps:
as §4

The next data set concerns Mustela putorius furo. Description: Toxicity in ferret assessed as emesis at 0.075 to 4.8 mg/kg, po after 4 hrs. The format is organism-based. Details: dose 0.075-4.8 mg/kg, route oral. The note with it: in vivo.
The test system of another data set is Mus musculus. The data set is described as follows: Antiinflammatory activity in po dosed BALB/c mouse assessed as inhibition of LPS-induced neutrophil influx into BALF administered 1 hr prior to LPS-challenge measured after 3 hrs. The class given is functional. An outline of the steps: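 Mice were given vehicle (PEG200:saline 1:1) or compound orally at 1−30 mg/kg, 1 h before LPS challenge. The control group got vehicle with PBS challenge. Animals were killed 3 h after challenge. Pooled from two experiments, 6−15 mice per group. Mann−Whitney test versus vehicle/LPS animals.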

Data set [22] in a line: Half life in ferret at 3.42 umol/kg, ig. The format is ADME, organism-based, Mustela putorius furo. The settings on record: in vivo, po. In a few lines:
as §4

The subject of data set [23] is Rattus norvegicus. The description is as §2. The format is ADME, organism-based. The note with it: in vivo. An outline of the steps: as §1
Data set [24] in a line: Oral bioavailability in rat at 4.2 umol/kg. The format is ADME, organism-based. The settings on record: in vivo, 4.2 umol/kg. An outline of the steps:
as §1

Chain of 3',5'-cyclic-AMP phosphodiesterase 4A (P27815 whole entry): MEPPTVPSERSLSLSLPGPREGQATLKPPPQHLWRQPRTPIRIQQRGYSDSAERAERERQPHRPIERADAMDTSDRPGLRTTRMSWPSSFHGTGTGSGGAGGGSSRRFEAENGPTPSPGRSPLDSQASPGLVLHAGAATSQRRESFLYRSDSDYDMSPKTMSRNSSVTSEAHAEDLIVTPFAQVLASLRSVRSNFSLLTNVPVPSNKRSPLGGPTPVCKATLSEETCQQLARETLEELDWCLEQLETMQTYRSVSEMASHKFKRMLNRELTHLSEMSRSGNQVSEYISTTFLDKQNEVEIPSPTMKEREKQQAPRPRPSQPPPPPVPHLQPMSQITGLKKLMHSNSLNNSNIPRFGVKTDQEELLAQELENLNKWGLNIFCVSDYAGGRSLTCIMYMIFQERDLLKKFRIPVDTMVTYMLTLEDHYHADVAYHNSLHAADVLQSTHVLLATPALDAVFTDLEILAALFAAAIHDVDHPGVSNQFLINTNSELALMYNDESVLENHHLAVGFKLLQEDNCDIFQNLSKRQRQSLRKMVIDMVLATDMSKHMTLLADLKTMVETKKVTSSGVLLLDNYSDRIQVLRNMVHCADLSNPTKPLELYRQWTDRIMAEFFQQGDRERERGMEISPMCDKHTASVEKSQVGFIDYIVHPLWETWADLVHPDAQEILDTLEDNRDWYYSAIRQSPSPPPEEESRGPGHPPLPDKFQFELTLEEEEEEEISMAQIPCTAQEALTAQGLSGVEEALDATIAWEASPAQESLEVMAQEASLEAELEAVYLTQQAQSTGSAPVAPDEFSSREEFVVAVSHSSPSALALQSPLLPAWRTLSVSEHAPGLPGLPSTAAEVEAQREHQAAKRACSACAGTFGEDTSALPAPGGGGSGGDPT
Chain of 3',5'-cyclic-AMP phosphodiesterase 4D (Q08499 whole entry): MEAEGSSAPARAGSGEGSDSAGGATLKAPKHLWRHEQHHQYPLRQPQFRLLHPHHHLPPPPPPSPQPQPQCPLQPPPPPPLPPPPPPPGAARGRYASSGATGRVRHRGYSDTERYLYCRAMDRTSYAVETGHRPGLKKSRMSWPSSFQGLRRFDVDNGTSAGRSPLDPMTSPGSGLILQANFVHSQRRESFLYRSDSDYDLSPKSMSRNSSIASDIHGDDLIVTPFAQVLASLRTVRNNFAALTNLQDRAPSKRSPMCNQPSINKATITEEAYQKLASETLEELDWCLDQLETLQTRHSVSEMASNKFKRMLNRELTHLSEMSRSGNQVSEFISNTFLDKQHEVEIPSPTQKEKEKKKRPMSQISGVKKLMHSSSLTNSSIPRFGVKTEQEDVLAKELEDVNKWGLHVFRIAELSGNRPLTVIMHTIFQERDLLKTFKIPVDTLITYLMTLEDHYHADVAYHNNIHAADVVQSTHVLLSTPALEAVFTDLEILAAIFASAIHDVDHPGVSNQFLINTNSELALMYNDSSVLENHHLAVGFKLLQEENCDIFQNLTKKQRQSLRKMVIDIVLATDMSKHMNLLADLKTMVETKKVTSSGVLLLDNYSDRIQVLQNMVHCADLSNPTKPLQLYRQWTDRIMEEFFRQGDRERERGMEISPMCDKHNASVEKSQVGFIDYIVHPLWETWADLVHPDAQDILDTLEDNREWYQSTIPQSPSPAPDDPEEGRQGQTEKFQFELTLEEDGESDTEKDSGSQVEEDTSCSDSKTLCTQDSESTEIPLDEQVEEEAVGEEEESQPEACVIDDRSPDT
Chain of 3',5'-cyclic-AMP phosphodiesterase 4B (Q07343 whole entry): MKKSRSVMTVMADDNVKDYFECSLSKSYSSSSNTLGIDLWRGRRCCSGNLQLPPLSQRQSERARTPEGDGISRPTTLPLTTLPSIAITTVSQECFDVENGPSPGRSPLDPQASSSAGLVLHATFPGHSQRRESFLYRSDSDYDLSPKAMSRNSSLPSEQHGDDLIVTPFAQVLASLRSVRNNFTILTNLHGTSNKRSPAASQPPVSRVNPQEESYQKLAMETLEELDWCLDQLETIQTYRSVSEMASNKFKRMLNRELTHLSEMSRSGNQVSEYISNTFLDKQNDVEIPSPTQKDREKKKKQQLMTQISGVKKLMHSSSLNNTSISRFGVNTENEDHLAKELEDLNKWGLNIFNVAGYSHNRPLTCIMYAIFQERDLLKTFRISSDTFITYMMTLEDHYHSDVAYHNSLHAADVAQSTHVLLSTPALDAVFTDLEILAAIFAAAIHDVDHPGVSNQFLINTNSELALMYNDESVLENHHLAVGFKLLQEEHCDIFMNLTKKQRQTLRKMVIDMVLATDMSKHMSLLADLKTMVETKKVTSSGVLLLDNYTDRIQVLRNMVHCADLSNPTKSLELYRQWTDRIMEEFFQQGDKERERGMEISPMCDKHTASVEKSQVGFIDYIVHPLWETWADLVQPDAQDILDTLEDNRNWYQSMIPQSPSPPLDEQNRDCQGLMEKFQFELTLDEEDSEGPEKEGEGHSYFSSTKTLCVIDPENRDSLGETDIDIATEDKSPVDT

In general, AUC refers to concentration integrated over time. Read a high AUC as high exposure. As a reminder, the clearance is the rate of elimination divided by the concentration. Lower therefore signals a low capacity for elimination. The Tmax is the time from dosing to the highest level. Broadly, the Cmax is the highest concentration seen after dosing. The half-life is the time needed for the level to fall by half in the phase considered. A lower half-life goes with rapid decline. In [1], `O=C([O-])C1CCN(c2cc3cccnc3c(-c3cccc(OC(F)(F)F)c3)n2)CC1.[Na+]` gave an AUC of 54.4 µM·h. In [2], this compound yielded a clearance of 0.98 mL/min/kg. The Tmax in [3] was 2.88 h. In addition, the Vd in data set [4] is 0.25 L/kg. This compound came in with a Cmax in data set [5] of 4.49 µM. This compound also gave a half-life in data set [6] of 7 h. In data set [7], the bioavailability came out at 149%.

For orientation: IC50 means the concentration needed to halve the response being measured. As to `CSc1cccc(-c2nc([C@H]3CC[C@H](C(=O)O)CC3)cc3cccnc23)c1`, the 50% inhibitory concentration (IC50) in [8] is 17 nM; in data set [10], 6 nM; at Phosphodiesterase 4, 19 nM; in [11], 27 nM. In data set [9], the solubility thermodynamic stood at 1100 µg/mL (≈ 2910 µM).

In data set [12], `N#Cc1cccc(-c2nc([C@H]3CC[C@H](C(=O)[O-])CC3)cc3cccnc23)c1.[K+]` showed an AUC of 1880 µM·h. In data set [13], the Vd turned out to be 0.25 L/kg. In addition, the clearance in data set [14] turned out to be 0.22 mL/min/kg. Also, the time of peak concentration (Tmax) in data set [15] was 25 h. Moreover, the Cmax in data set [16] was determined as 8.3 µM. Besides, the half-life in [17] is 193 h.

Take `O=C(O)C1CCN(c2cc3cccnc3c(-c3cccc(OC(F)(F)F)c3)n2)CC1`: the values for the IC50 in data set [8], in data set [10] and in data set [11] were 225 nM, 30 nM and 371 nM, respectively. For the same compound, the solubility thermodynamic in data set [9] was determined as 1950 µg/mL (≈ 4670 µM).

As a reminder, the ED50 is the midpoint of the dose-response relation. Compound `O=C(O)[C@H]1CC[C@H](c2cc3cccnc3c(-c3cccc(F)c3)n2)CC1` [listing 1 of 2 here] had an AUC in data set [18] of 59.3 µM·h. Besides, the IC50 in data set [8] worked out at 34 nM; in data set [10] it was 32 nM; at Phosphodiesterase 4, 126 nM; in data set [11], 123 nM. This compound also had a Therm_solubility in data set [9] of 920 µg/mL. For the same compound, the 50% effective dose (ED50) in the data set on Rattus norvegicus [19] was 1.2 mg/kg; with Mus musculus it was 11.2 mg/kg. The Cmax in data set [20] worked out at 12.3 µM. Moreover, the time to peak (Tmax) in data set [21] was 1.5 h. For the same compound, the Activity result in the data set on Mustela putorius furo is reported as “Non-toxic”. This compound showed a half-life in data set [22] of 3.2 h.

Regarding `N#Cc1cccc(-c2nc(N3CCC(C(=O)O)CC3)cc3cccnc23)c1`, the IC50 in data set [8] is 168 nM; in data set [10], 19 nM; on Phosphodiesterase 4, 851 nM; in [11], 271 nM. Further, in data set [9], the solubility thermodynamic was above 4000 µg/mL. In data set [1], the AUC is 46.1 µM·h. The clearance in [2] amounted to 1.16 mL/min/kg. For the same compound, the time of peak concentration (Tmax) in data set [3] was 2.15 h. In [4], the Vd was 0.72 L/kg. Besides, in data set [5], the Cmax turned out to be 2.8 µM. For the same compound, the half-life in [6] is 23 h. In the data set with Rattus norvegicus [23], the F was 158%.

For `COc1cccc(-c2nc([C@H]3CC[C@H](C(=O)O)CC3)cc3cccnc23)c1`, the half-maximal inhibitory concentration (IC50) amounted to 156 nM in [8], 64 nM in [10], 151 nM on Phosphodiesterase 4 and 242 nM in [11]. In data set [9], the Therm_solubility was found to be 150 µg/mL.

Take `N#Cc1cccc(-c2nc([C@H]3CC[C@H](C(=O)O)CC3)cc3cccnc23)c1`: the IC50 in [8] turned out to be 93 nM; in data set [10], 41 nM; at Phosphodiesterase 4 it was 53 nM; in [11] it was 160 nM. In data set [9], the Therm_solubility came out at 430 µg/mL. In [24], the bioavailability came out at 92%.

Regarding `O=C(O)[C@H]1CC[C@H](c2cc3cccnc3c(-c3cccc(F)c3)n2)CC1` [listing 2 of 2 here], the inhibition entry in the data set on Rattus norvegicus [19] was “Dose-dependent effect”.

In the case of `O=C(O)C1CCN(c2cc3cccnc3c(-c3cccc(Cl)c3)n2)CC1`, the half-inhibitory concentration (IC50) was 187 nM in data set [8], 30 nM in [10], 541 nM at Phosphodiesterase 4 and 364 nM in data set [11]. Besides, the solubility thermodynamic in data set [9] turned out to be 140 µg/mL (≈ 381 µM).
